Results from article PMC9801203 (Poultry Science, 2022).
Like-named read-outs stand apart in the source and are kept apart here. Marks after values point to notes of the source that are not given here.

How the values were obtained:
[1] = toxin levels in tissues of hatched chicks after in ovo injection; type: in vivo, Gallus gallus domesticus; conditions: for Toxin level in heart / Toxin level in kidneys / Toxin level in liver / Toxin level in serum / Toxin level in yolk sac: hatched chicks, mean ± SD; for presence as potential metabolite of OTA and 2’R-OTA in isolated organs: chicks after in ovo injection of OTA or 2’R-OTA
In short: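 Eggs (30/group) punctured with a 0.5 mm needle, injected with test compound at 0.25, 0.50 or 0.75 µg/egg in 50 µL ultra-pure water, sealed; incubated 37.5–38.5°C, 50–60% RH, turned 45° every 2 h. Hatched chicks decapitated; serum and tissues (200 mg) deconjugated with β-glucuronidase/arylsulfatase overnight at 37°C, acetonitrile-based extraction, ¹³C₂₀-OTA internal standard, HPLC-MS/MS positive mode.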

[2] = system: chicken embryo fibroblasts cell line SL-29 (ATCC CRL1590); test: MTT cytotoxicity assay, 48 h exposure; type: cell-based, Gallus gallus
In short: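 SL-29 chicken embryo fibroblasts were grown in DMEM with 5% FBS, 5% tryptose phosphate broth, 2 mM L-glutamine and penicillin/streptomycin at 37°C and 5% CO2. Cells were exposed to a ten-point twofold dilution series for 48 h at 37°C and 5% CO2. MTT (5 mg/mL stock in PBS) was added for 4 h and removed. Formazan was dissolved in DMSO and absorbance read at 510 nm. Samples below 50% were considered toxic.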

[3] = humans, calculated; ref Sueck et al. (2019b); cited from earlier work
chicken embryos [4] = type: in vivo, Gallus gallus domesticus; conditions: for effect on chick quality (in words): compared with control group; for Early dead embryos: embryos dead up to 7 d of incubation; for Late dead embryos: embryos died after 7 d of incubation; for Hatchability: hatchability of fertile eggs; for BW: hatched chicks; for BW / Chicks quality: Average score of chicks with score <100: mean ± SD; for Chicks quality: Average score of all chicks: maximum score 100, mean ± SD
In short: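 Hatching eggs in groups of 30 per repetition: one control without puncture, one punctured without injection. A 0.5 mm needle puncture delivered 0.25, 0.50 or 0.75 µg/egg in 50 µL ultrapure water (sonicated, autoclaved 108°C, 3 min); the site was sealed with plaster. Incubation at 37.5–38.5°C and 50–60% RH, turned 45° every 2 h. Candling at days 6 and 18; early deaths ≤7 d. Hatched chicks were weighed and quality-scored (maximum 100).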

[5] = system: human liver carcinoma cell line HepG2; conditions: HepG2 cells; ref Cramer et al. (2010); cited from earlier work
IHKE cells = conditions: cytotoxicity, ref Bittner et al., 2015; cited from earlier work
[6] = chickens; ref Galtier et al., 1981; cited from earlier work
[7] = pigs; ref Harwig et al., 1983; cited from earlier work
embryos of Danio rerio = conditions: ref Haq et al., 2016; cited from earlier work
chicken embryos [8] = conditions: 1 µg/egg, after 9 d of incubation; ref Hassan et al. (2012a); cited from earlier work
HeLa cells = conditions: acute toxicity, ref Xiao et al., 1996; cited from earlier work
[9] = system: serum-free cultures of embryonic brains of Tetra SL chick stage 29; conditions: 8-day exposure, embryonic chick brain cultures; ref Bruinink et al. (1998); cited from earlier work
[10] = MTT reduction, SL-29 cells, 48 h exposure

C[C@@H]1Cc2c(Cl)cc(C(=O)N[C@H](Cc3ccccc3)C(=O)O)c(O)c2C(=O)O1 [2’R-OTA, 2’R-ochratoxin A]
Toxin level in heart ([1]; in ovo injection 0.25 µg/egg): 0.00 ± 0.00a µg/kg | Toxin level in kidneys ([1]; in ovo injection 0.25 µg/egg): 1.18 ± 0.07b µg/kg | Toxin level in liver ([1]; in ovo injection 0.25 µg/egg): 1.11 ± 0.02b µg/kg | Toxin level in serum ([1]; in ovo injection 0.25 µg/egg): 0.38 ± 0.00 µg·days/kg | Toxin level in yolk sac ([1]; in ovo injection 0.25 µg/egg): 4.65 ± 0.04b µg/kg | Toxin level in heart ([1]; in ovo injection 0.50 µg/egg): 0.32 ± 0.02c µg/kg | Toxin level in kidneys ([1]; in ovo injection 0.50 µg/egg): 1.59 ± 0.07c µg/kg | Toxin level in liver ([1]; in ovo injection 0.50 µg/egg): 2.81 ± 0.16c µg/kg | Toxin level in serum ([1]; in ovo injection 0.50 µg/egg): 0.30 ± 0.00c µg/kg | Toxin level in yolk sac ([1]; in ovo injection 0.50 µg/egg): 7.52 ± 0.26 µg·days/kg | Toxin level in heart ([1]; in ovo injection 0.75 µg/egg): 0.87 ± 0.02e µg/kg | Toxin level in kidneys ([1]; in ovo injection 0.75 µg/egg): 5.19 ± 0.14f µg/kg | Toxin level in liver ([1]; in ovo injection 0.75 µg/egg): 12.68 ± 0.10f µg/kg | Toxin level in serum ([1]; in ovo injection 0.75 µg/egg): 1.87 ± 0.02f µg/kg | Toxin level in yolk sac ([1]; in ovo injection 0.75 µg/egg): 19.83 ± 0.63g µg/kg | IC50 [2, 10]: 6.54 µM | biological half-life [3]: approx. 6 mo | effect on chick quality (in words) (chicken embryos [4]): did not reduce chick quality | Chicks quality: Chicks with score 100 (chicken embryos [4]; in ovo injection 0.25 µg/egg): 96.6%^c | Early dead embryos (chicken embryos [4]; in ovo injection 0.25 µg/egg): 14.4%^bc | Late dead embryos (chicken embryos [4]; in ovo injection 0.25 µg/egg): 6.6%^b | Hatchability (chicken embryos [4]; in ovo injection 0.25 µg/egg): 61.1%^b | BW (chicken embryos [4]; in ovo injection 0.25 µg/egg): 41.83 ± 2.54^a g | Chicks quality: Average score of all chicks (chicken embryos [4]; in ovo injection 0.25 µg/egg): 98.97 ± 5.57^b | Chicks quality: Average score of chicks with score <100 (chicken embryos [4]; in ovo injection 0.25 µg/egg): 80.00 ± 0.00^a | Chicks quality: Chicks with score 100 (chicken embryos [4]; in ovo injection 0.50 µg/egg): 68.6%^ab | Early dead embryos (chicken embryos [4]; in ovo injection 0.50 µg/egg): 15.5%^bc | Late dead embryos (chicken embryos [4]; in ovo injection 0.50 µg/egg): 4.4%^b | Hatchability (chicken embryos [4]; in ovo injection 0.50 µg/egg): 58.9%^b | BW (chicken embryos [4]; in ovo injection 0.50 µg/egg): 41.59 ± 2.91^a g | Chicks quality: Average score of all chicks (chicken embryos [4]; in ovo injection 0.50 µg/egg): 96.03 ± 8.37^ab | Chicks quality: Average score of chicks with score <100 (chicken embryos [4]; in ovo injection 0.50 µg/egg): 87.36 ± 10.85^a | Chicks quality: Chicks with score 100 (chicken embryos [4]; in ovo injection 0.75 µg/egg): 70.8%^b | Early dead embryos (chicken embryos [4]; in ovo injection 0.75 µg/egg): 21.1%^c | Late dead embryos (chicken embryos [4]; in ovo injection 0.75 µg/egg): 11.1%^c | Hatchability (chicken embryos [4]; in ovo injection 0.75 µg/egg): 46.7%^b | BW (chicken embryos [4]; in ovo injection 0.75 µg/egg): 42.43 ± 2.90^a g | Chicks quality: Average score of all chicks (chicken embryos [4]; in ovo injection 0.75 µg/egg): 94.08 ± 14.62^ab | Chicks quality: Average score of chicks with score <100 (chicken embryos [4]; in ovo injection 0.75 µg/egg): 79.71 ± 21.88^ab | cytotoxic effect relative to OTA [5]: approx. Tenfold lower cytotoxic effect

C[C@@H]1Cc2c(Cl)cc(C(=O)N[C@@H](Cc3ccccc3)C(=O)O)c(O)c2C(=O)O1 [OTA, ochratoxin A]
Toxin level in heart ([1]; in ovo injection 0.25 µg/egg): 0.00 ± 0.00a µg/kg | Toxin level in kidneys ([1]; in ovo injection 0.25 µg/egg): 2.70 ± 0.07 µg·days/kg | Toxin level in liver ([1]; in ovo injection 0.25 µg/egg): 4.37 ± 0.04 µg·days/kg | Toxin level in serum ([1]; in ovo injection 0.25 µg/egg): 0.22 ± 0.00b µg/kg | Toxin level in yolk sac ([1]; in ovo injection 0.25 µg/egg): 7.04 ± 0.08c µg/kg | Toxin level in heart ([1]; in ovo injection 0.50 µg/egg): 0.25 ± 0.01b µg/kg | Toxin level in kidneys ([1]; in ovo injection 0.50 µg/egg): 4.56 ± 0.21e µg/kg | Toxin level in liver ([1]; in ovo injection 0.50 µg/egg): 7.12 ± 0.19e µg/kg | Toxin level in serum ([1]; in ovo injection 0.50 µg/egg): 0.31 ± 0.00c µg/kg | Toxin level in yolk sac ([1]; in ovo injection 0.50 µg/egg): 10.43 ± 0.21e µg/kg | Toxin level in heart ([1]; in ovo injection 0.75 µg/egg): 0.59 ± 0.01 µg·days/kg | Toxin level in kidneys ([1]; in ovo injection 0.75 µg/egg): 11.83 ± 0.35g µg/kg | Toxin level in liver ([1]; in ovo injection 0.75 µg/egg): 16.02 ± 0.28g µg/kg | Toxin level in serum ([1]; in ovo injection 0.75 µg/egg): 0.61 ± 0.01e µg/kg | Toxin level in yolk sac ([1]; in ovo injection 0.75 µg/egg): 12.40 ± 0.31f µg/kg | IC50 ([2]; Gallus gallus, Fibroblast, 48 h): 0.24 µM | IC50 (IHKE cells): 0.5 µM | half-life [6]: 4.1 h | biological half-life [3]: 1 mo | order of organs in which the toxin accumulated [7]: kidneys > liver > muscle tissue and fat | teratogenicity and mortality (in words) (embryos of Danio rerio): high OTA teratogenicity | effect on chick quality (in words) (chicken embryos [4]): considerably reduced the number of chicks with a score of 100 | Chicks quality: Chicks with score 100 (chicken embryos [4]; in ovo injection 0.25 µg/egg): 82.7%^bc | Early dead embryos (chicken embryos [4]; in ovo injection 0.25 µg/egg): 12.2%^b | Late dead embryos (chicken embryos [4]; in ovo injection 0.25 µg/egg): 4.4%^b | Hatchability (chicken embryos [4]; in ovo injection 0.25 µg/egg): 58.9%^b | BW (chicken embryos [4]; in ovo injection 0.25 µg/egg): 41.53 ± 3.06^a g | Chicks quality: Average score of all chicks (chicken embryos [4]; in ovo injection 0.25 µg/egg): 97.02 ± 9.51^b | Chicks quality: Average score of chicks with score <100 (chicken embryos [4]; in ovo injection 0.25 µg/egg): 82.78 ± 17.33^a | Early dead embryos (chicken embryos [4]; in ovo injection 0.50 µg/egg): 12.2%^b | Late dead embryos (chicken embryos [4]; in ovo injection 0.50 µg/egg): 8.9%^b | Hatchability (chicken embryos [4]; in ovo injection 0.50 µg/egg): 50.0%^ab | BW (chicken embryos [4]; in ovo injection 0.50 µg/egg): 41.59 ± 3.12^a g | Chicks quality: Average score of all chicks (chicken embryos [4]; in ovo injection 0.50 µg/egg): 98.77 ± 4.52^b | Chicks quality: Average score of chicks with score <100 (chicken embryos [4]; in ovo injection 0.50 µg/egg): 88.00 ± 9.27^a | Chicks quality: Chicks with score 100 (chicken embryos [4]; in ovo injection 0.75 µg/egg): 63.3%^a | Early dead embryos (chicken embryos [4]; in ovo injection 0.75 µg/egg): 31.1%^d | Late dead embryos (chicken embryos [4]; in ovo injection 0.75 µg/egg): 4.4%^b | Hatchability (chicken embryos [4]; in ovo injection 0.75 µg/egg): 35.6%^a | BW (chicken embryos [4]; in ovo injection 0.75 µg/egg): 41.42 ± 3.71^a g | Chicks quality: Average score of all chicks (chicken embryos [4]; in ovo injection 0.75 µg/egg): 91.03 ± 19.55^a | Chicks quality: Average score of chicks with score <100 (chicken embryos [4]; in ovo injection 0.75 µg/egg): 75.55 ± 26.30^b | embryo defect: beak hypoplasia (chicken embryos [8]): 45% | embryo defect: beak retrognathism (chicken embryos [8]): 12% | embryo defect: cleft spine (chicken embryos [8]): 10% | embryo defect: exencephaly (chicken embryos [8]): 4% | embryo defect: microphthalmia (chicken embryos [8]): 35% | embryo defect: no eye development (chicken embryos [8]): 49% | embryo defect: nonunited abdominal integuments (chicken embryos [8]): 8% | embryo defect: reduced body weight (chicken embryos [8]): 15% | IC50 (HeLa cells): 5 µM

C[C@@H]1Cc2ccc(C(=O)N[C@@H](Cc3ccccc3)C(=O)O)c(O)c2C(=O)O1 [OTB, ochratoxin B]
presence as potential metabolite of OTA and 2’R-OTA in isolated organs [1]: not found in any of the organs tested above the LOD | IC50 [2, 10]: 7.96 µM

C[C@@H]1Cc2c(Cl)cc(C(=O)O)c(O)c2C(=O)O1 [OTα, α-ochratoxin]
presence as potential metabolite of OTA and 2’R-OTA in isolated organs [1]: not found in any of the organs tested above the LOD | IC50 [2, 10]: 5.26 µM | nontoxic up to (concentration) (IHKE cells): ≥ 50 µM | neurotoxic effects not observed up to (concentration) [9]: ≥ 15 µM | teratogenicity and mortality (in words) (embryos of Danio rerio): negligible teratogenicity and mortality | IC50 (HeLa cells): 560 µM
